This note sets out measurements from ChEMBL document CHEMBL1140891, “Design, synthesis and biological evaluation of novel stilbene-based antitumor agents” (Bioorg Med Chem, 2009).

One series relates to MDA-MB-231. As to the kind of experiment: Cytotoxicity against human MDA-MB-231 cells after 48 hrs by alamar blue assay. Type of series: functional, cell-based. The following applies: MDA-MB-231, 48 h. The method, boiled down:
(§1)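 MDA-MB231, MiaPaCa2 and SNU423 cells (ATCC) were grown in DMEM, and UCI-101 cells in IMDM. Both media had 10% FBS plus penicillin/streptomycin/glutamine, under 5% CO2. Cells were treated for 48 h at seven concentrations from 0 to 3.0. Alamar Blue was added at 1/10 volume and OD was read at 570 and 600 nm. % growth inhibition versus untreated cells used extinction-coefficient formula; IC50 from three experiments.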

A further series deals with MIA PaCa-2. As to the kind of experiment: Cytotoxicity against human MIAPaCa2 cells after 48 hrs by alamar blue assay. Type of series: functional, cell-based. The following applies: MIA PaCa-2, 48 h. In a few lines:
as §1

The test system of a further series is SNU-423. As to the kind of experiment: Cytotoxicity against human SNU423 cells after 48 hrs by alamar blue assay. Type of series: functional, cell-based. As to conditions: SNU-423, 48 h. The method, boiled down: as §1
Series [1] can be described thus: Cytotoxicity against human UCI101 cells after 48 hrs by alamar blue assay. Type of series: functional, cell-based. As to conditions: UCI101, 48 h. The method, boiled down:
as §1

Series [2] is described as follows: Inhibition of tubulin without microtubule associated protein polymerization at 5 uM after 60 mins.
Series [3] can be described thus: Solubility in water. Type of series: physicochemical.
The next series concerns HL-60. As to the kind of experiment: Induction of apoptosis in human HL60 cells by flow cytometry. Type of series: functional, cell-based.

Each structure is given as a SMILES string. Activity calls are given as the source filed them. The rule behind the calls is not given here.

With `COc1cc2c(c(OC)c1OC)-c1ccc(OC)c(=O)cc1[C@@H](NC(C)=O)CC2` [COLCHICINE], the IC50 worked out at 20 nM in the series on MDA-MB-231, 25 nM with MIA PaCa-2, 25 nM in the series on SNU-423 and 30 nM in series [1]. Moreover, the result in series [2] was Active.
In the case of `COc1cc(/C=C\c2ccc(OC)c(NC(=O)OCCOCCOCCO)c2)cc(OC)c1`, the IC50 in series [1] was over 10000 nM.
Same read-out and setting: to `COc1ccc(/C=C\c2ccc3[nH]ccc3c2)cc1N` belongs 5000 nM; to `COc1cc(/C=C\c2ccc(OC)c(NC(=O)NCCN3CCOCC3)c2)cc(OC)c1`, over 10000 nM.
In the case of `COc1cc(/C=C\c2ccc3[nH]ccc3c2)cc(OC)c1`, the IC50 with MDA-MB-231 was 250 nM; in the series on MIA PaCa-2, 200 nM; in the series with SNU-423 it was 700 nM; in series [1], 250 nM.
With `COc1cc(/C=C\c2ccc(OC)c(NC(=O)OCCN3CCOCC3)c2)cc(OC)c1` [listing 1 of 2 here], the IC50 (in the series with SNU-423; in series [1]) was 5000 nM in each case.
In series [1], `COc1ccc(/C=C\c2ccc3c(ccn3C)c2)cc1N` registered an IC50 of 200 nM. The solubility in series [3] was under 1000 µg/mL.
Regarding `COc1cc(/C=C\c2ccc3c(ccn3C)c2)cc(OC)c1`, the IC50 in the series on MDA-MB-231 came to 80 nM; in the series with MIA PaCa-2 it was 80 nM; with SNU-423, 30 nM; in series [1], 40 nM. In addition, the solubility in series [3] was under 1000 µg/mL.
Consider `COc1cc(/C=C\c2ccc(OC)c(N)c2)cc(OC)c1` [listing 1 of 2 here], for which, in series [2], the outcome was Active.
As to `COc1cc(/C=C\c2ccc3cc[nH]c3c2)cc(OC)c1`, the half-inhibitory concentration (IC50) with MDA-MB-231 turned out to be 250 nM; in the series with MIA PaCa-2 it was 200 nM; in the series with SNU-423, 700 nM; in series [1], 250 nM.
For the compound `COc1cc(/C=C\c2ccc3[nH]cnc3c2)cc(OC)c1`, the IC50 was 800 nM with MDA-MB-231, 800 nM in the series on MIA PaCa-2, 1000 nM in the series on SNU-423 and 260 nM in series [1].
`COc1cc(/C=C\c2ccc(OC)c(NC(=O)OCCN3CCOCC3)c2)cc(OC)c1.O=C(O)C(=O)O` registered a solubility in series [3] of 5900 µg/mL.
As to `COc1cc(/C=C\c2ccc(OC)c(N)c2)cc(OCC(=O)O)c1`, in series [1], the IC50 is over 10000 nM.
As for `CC[C@]1(O)C[C@H]2CN(CCc3c([nH]c4ccccc34)[C@@](C(=O)OC)(c3cc4c(cc3OC)N(C=O)[C@H]3[C@@](O)(C(=O)OC)[C@H](OC(C)=O)[C@]5(CC)C=CCN6CC[C@]43[C@@H]65)C2)C1` [VINCRISTINE], the 50% inhibitory concentration (IC50) in the series on MDA-MB-231 is 15 nM; with MIA PaCa-2, 15 nM; in the series on SNU-423 it was 10 nM; in series [1], 20 nM.
`COc1cc(/C=C\c2ccc(OC)c(N)c2)cc(OC)c1.O=C(O)C(=O)O` returned a solubility in series [3] of under 1000 µg/mL.
`COc1cc(/C=C\c2ccc(OC)c(NC(=O)OCCN3CCOCC3)c2)cc(OC)c1` [listing 2 of 2 here] yielded a solubility in series [3] of under 1000 µg/mL.
For `COc1cc(/C=C\c2ccc(OC)c(N)c2)cc(OCCO)c1`, the IC50 is 80 nM in the series on MDA-MB-231, 180 nM in the series with MIA PaCa-2, 200 nM in the series on SNU-423 and 150 nM in series [1].
Compound `COc1cc(/C=C\c2ccc3ccn(C)c3c2)cc(OC)c1` yielded an IC50 in series [1] of 220 nM.
Consider `COc1ccc(/C=C\c2cc(OC)c(OC)c(OC)c2)cc1O` [COMBRETASTATIN A4], for which the IC50 is 4 nM in the series on MDA-MB-231, 8 nM in the series on MIA PaCa-2, 6 nM in the series with SNU-423 and 2 nM in series [1].
With `COc1cc(/C=C\c2ccc(OC)c(O)c2)cc(OC)c1`, the values for the IC50 (with SNU-423; in series [1]; with HL-60) were 15 nM, 30 nM and 30 nM, respectively.
In the case of `COc1cc(O)cc(/C=C\c2ccc(OC)c(N)c2)c1`, the IC50 was 800 nM in the series with MDA-MB-231, 700 nM with MIA PaCa-2, 2000 nM with SNU-423 and 800 nM in series [1]. The result in series [2] was Active.
As to `COc1cc(/C=C\c2ccc(OC)c(N)c2)cc(OC(C)C)c1`, the midpoint of inhibition in series [1], the IC50, lay at 100 nM.
In series [1], `CCOc1cc(/C=C\c2ccc(OC)c(N)c2)cc(OC)c1` showed an IC50 of 80 nM. Also, the outcome in series [2] was Active.
On to `COc1cc(/C=C\c2ccc(OC)c(N)c2)cc(OC)c1` [listing 2 of 2 here], for which, in series [3], the solubility is under 1000 µg/mL.
For `C=CCOc1cc(/C=C\c2ccc(OC)c(N)c2)cc(OC)c1`, the IC50 in series [1] came to 200 nM.
With `COc1cc(/C=C\c2ccc(OC)c(N)c2)cc(OC)c1.Cl`, the IC50 is 30 nM in the series on MDA-MB-231; 40 nM with MIA PaCa-2; 30 nM in the series with SNU-423; 30 nM in series [1]; 30 nM with HL-60. This compound had a solubility in series [3] of 6000 µg/mL.
